# Measurements published in ChEMBL document CHEMBL1126221, “Antimitotic agents: structure-activity studies with some pyridine derivatives” (J Med Chem, 1992).
# “And” between values parts separate entries of the source, which are not always exact repeats. Identical values can stand only once.
# Legend:
# L1210 (mouse) = test: Compound was evaluated for antitumor activity against mice implanted with lymphatic leukemia L1210 cells (10e6 tumor cells) after intraperitoneal administration of 50 mg/kg per injection (single dose on day 1); conditions: L1210, ip, 24 h
# L1210 [1] = test: Effect of the compound(10 uM) on DNA synthesis in L1210 cells in culture measured as incorporation of [3H]L-Leu; assay type: functional, Mus musculus; conditions: in the assay text read “protein synthesis” for “DNA synthesis”
# Outline: (§1)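 Cultured L1210 cells were treated with agent at 2.5–50 μM. Labeled precursor incorporation is reported as percent of control: [3H]dThd into DNA, […] into DNA and RNA, and [3H]L-Leu into protein.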
# L1210 [2] = test: Effect of the compound(10 uM) on DNA synthesis in L1210 cells in culture measured as incorporation of [5-3H]-Urd; assay type: functional, Mus musculus
# L1210 [3] = test: Effect of the compound(10 uM) on RNA synthesis in L1210 cells in culture measured as incorporation of [5-3H]-Urd; assay type: functional, Mus musculus
# Outline: as §1
# L1210 [4] = test: Concentration required to inhibit proliferation of cultured lymphoid leukemia L1210 cells to 50% growth over 48 hours; assay type: functional, cell-based; conditions: Mus musculus, L1210, 48 h
# Outline: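 Cultured lymphoid leukemia L1210 cells were exposed to agent for 48 h. IC50 is the micromolar concentration that holds proliferation to 50% growth.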
# L1210 [5] = test: Effect of the compound(25 uM) on DNA synthesis in L1210 cells in culture measured as incorporation of [3H]L-Leu; assay type: functional, Mus musculus; conditions: in the assay text read “protein synthesis” for “DNA synthesis”
# Outline: as §1
# L1210 [6] = test: Effect of the compound(25 uM) on DNA synthesis in L1210 cells in culture measured as incorporation of [3H]dThd; assay type: functional, Mus musculus
# Outline: as §1
# L1210 [7] = test: Effect of the compound(25 uM) on DNA synthesis in L1210 cells in culture measured as incorporation of [5-3H]-Urd; assay type: functional, Mus musculus
# Outline: as §1
# L1210 [8] = test: Effect of the compound(25 uM) on RNA synthesis in L1210 cells in culture measured as […]; assay type: functional, Mus musculus
# L1210 [9] = test: Effect of the compound(5 uM) on DNA synthesis in L1210 cells in culture measured as incorporation of [3H]-L-Leu; assay type: functional, Mus musculus; conditions: in the assay text read “protein synthesis” for “DNA synthesis”
# Outline: as §1
# L1210 [10] = test: Effect of the compound(5 uM) on DNA synthesis in L1210 cells in culture measured as incorporation of [5-3H]-Urd; assay type: functional, Mus musculus
# Outline: as §1
# L1210 [11] = test: Effect on the mitosis of cultured L1210 cells measured in metaphase at 12 hours and 0 uM concentration; assay type: functional, Mus musculus
# Outline: (§2)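 Cultured L1210 cells were exposed for 12 h to 0, 3, 10, 30, 50 or 100 μM agent. Read-out was the percentage of cells in metaphase.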
# L1210 [12] = test: Effect on the mitosis of cultured L1210 cells measured in metaphase at 12 hours and 10 uM concentration; assay type: functional, Mus musculus
# Outline: as §2
# L1210 [13] = test: Effect on the mitosis of cultured L1210 cells measured in metaphase at 12 hours and 100 uM concentration; assay type: functional, Mus musculus
# Outline: as §2
# L1210 [14] = test: Effect on the mitosis of cultured L1210 cells measured in metaphase at 12 hours and 3 uM concentration; assay type: functional, Mus musculus
# Outline: as §2
# P388 [15] = test: Compound was evaluated for antitumor activity against mice implanted with lymphatic leukemia P388 cells (10e6 tumor cells) after intraperitoneal administration of 75 mg/kg per injection (1-5 days); assay type: functional; conditions: Mus musculus, P388, ip
# Outline: (§3)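 Mice implanted ip with 10⁶ lymphocytic leukemia P388 cells; drug given ip on days 1-5. Read-out is % increase in life span (% ILS) versus untreated controls, reported at the highest nontoxic dose tested.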
# L1210 [16] = test: Effect on the mitosis of cultured L1210 cells measured in metaphase at 12 hours and 30 uM concentration; assay type: functional, Mus musculus
# Outline: as §2
# L1210 [17] = test: Effect of the compound(5 uM) on RNA synthesis in L1210 cells in culture measured as […]; assay type: functional, Mus musculus
# P388 [18] = test: Compound was evaluated for antitumor activity against mice implanted with lymphatic leukemia P388 cells (10e6 tumor cells) after intraperitoneal administration of 300 mg/kg per injection (1-5 days); assay type: functional; conditions: Mus musculus, P388, ip
# Outline: as §3
# L1210 [19] = test: Effect of the compound(10 uM) on DNA synthesis in L1210 cells in culture measured as incorporation of [3H]dThd; assay type: functional, Mus musculus
# Outline: as §1
# L1210 [20] = test: Effect of the compound(2.5 uM) on DNA synthesis in L1210 cells in culture measured as incorporation of [3H]L-Leu; assay type: functional, Mus musculus; conditions: in the assay text read “protein synthesis” for “DNA synthesis”
# Outline: as §1
# L1210 [21] = test: Effect of the compound(2.5 uM) on RNA synthesis in L1210 cells in culture measured as […]; assay type: functional, Mus musculus
# P388 [22] = test: Compound was evaluated for antitumor activity against mice implanted with lymphatic leukemia P388 cells (10e6 tumor cells) after intraperitoneal administration of 13 mg/kg per injection (1-5 days); assay type: functional; conditions: Mus musculus, P388, ip
# Outline: as §3
# L1210 [23] = test: Effect of the compound(2.5 uM) on DNA synthesis in L1210 cells in culture measured as incorporation of [5-3H]-Urd; assay type: functional, Mus musculus
# L1210 [24] = test: Compound was tested in vivo against mitosis of […] metaphase after 12 hr at 400 mg/kg dose; assay type: functional, Mus musculus
# Outline: (§4)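 Mice implanted ip with L1210 leukemia cells got a single ip injection of test agent or control. Cells were harvested 6, 12 and 24 h after treatment and scored for percentage of cells in metaphase.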
# L1210 [25] = test: Compound was tested in vivo against mitosis of […] metaphase after 12 hr at 600 mg/kg dose; assay type: functional, Mus musculus
# Outline: as §4
# L1210 [26] = test: Compound was tested in vivo against mitosis of […] metaphase after 24 hr at 400 mg/kg dose; assay type: functional, Mus musculus
# Outline: as §4
# L1210 [27] = test: Compound was tested in vivo against mitosis of […] metaphase after 24 hr at 600 mg/kg dose; assay type: functional, Mus musculus
# Outline: as §4
# L1210 [28] = test: Compound was tested in vivo against mitosis of […] metaphase after 6 hr at 400 mg/kg dose; assay type: functional, Mus musculus
# Outline: as §4
# L1210 [29] = test: Compound was tested in vivo against mitosis of […] metaphase after 6 hr at 600 mg/kg dose; assay type: functional, Mus musculus
# Outline: as §4
# L1210 [30] = test: Effect of the compound(50 uM) on DNA synthesis in L1210 cells in culture measured as incorporation of [3H]L-Leu; assay type: functional, Mus musculus; conditions: in the assay text read “protein synthesis” for “DNA synthesis”
# Outline: as §1
# L1210 [31] = test: Effect of the compound(50 uM) on DNA synthesis in L1210 cells in culture measured as incorporation of [3H]dThd; assay type: functional, Mus musculus
# Outline: as §1
# L1210 [32] = test: Effect of the compound(50 uM) on DNA synthesis in L1210 cells in culture measured as incorporation of [5-3H]-Urd; assay type: functional, Mus musculus
# Outline: as §1
# L1210 [33] = test: Effect of the compound(50 uM) on RNA synthesis in L1210 cells in culture measured as incorporation of [5-3H]-Urd; assay type: functional, Mus musculus
# Outline: as §1
# L1210 [34] = test: Effect on the mitosis of cultured L1210 cells measured ain metaphase t 12 hours and 3 uM concentration; assay type: functional, Mus musculus
# Outline: as §2
# L1210 [35] = test: Effect on the mitosis of cultured L1210 cells measured in metaphase at 12 hours and 50 uM concentration; assay type: functional, Mus musculus
# Outline: as §2
# L1210 [36] = test: Effect on the mitosis of cultured L1210 cells measured in metaphase t 12 hours and 30 uM concentration; assay type: functional, Mus musculus
# Outline: as §2
# P388 [37] = test: Compound was evaluated for antitumor activity against mice implanted with lymphatic leukemia P388 cells (10e6 tumor cells) after intraperitoneal administration of 240 mg/kg per injection (1-5 days); assay type: functional; conditions: Mus musculus, P388, ip
# Outline: as §3
Compound,Control (L1210 [1]) [%],Uridine incorporation into DNA (% of control) (L1210 [2]),Control (L1210 [3]) [%],IC50 (L1210 [4]) [µM],Control (L1210 [5]) [%],Control (L1210 [7]),Control (L1210 [8]) [%],Control (L1210 [9]) [%],Control (L1210 [10]),Cells in metaphase (L1210 [11]) [%],Cells in metaphase (L1210 [12]) [%],Cells in metaphase (L1210 [13]) [%],Cells in metaphase (L1210 [14]) [%],Cells in metaphase (L1210 [16]) [%],Control (L1210 [17]) [%],other results
CCOC(=O)Nc1cc(N(C)CC(O)c2ccccc2)c(N)c(N)n1 (stereo unspecified),–,–,–,–,–,–,–,–,–,–,–,–,–,–,–,ILS at 50 mg/kg (L1210 (mouse)): 4%
COC(=O)Nc1cc(NC(C)/C(=N/O)c2ccccc2)c([N+](=O)[O-])c(N)n1 (stereo unspecified),40,46% and 62%,52,5.8,26,65%,64,79,52% and 89%,2,3,14,3,25,86,Control (L1210 [6]): 21%; ILS at 75 mg/kg (P388 [15]): 82%
CCOC(=O)Nc1cc(NC(C)C(=O)c2ccccc2)c([N+](=O)[O-])c(N)n1 (stereo unspecified),–,–,–,37,–,–,–,–,–,–,–,–,–,–,–,ILS at 300 mg/kg (P388 [18]): 2%
CCOC(=O)Nc1cc(NC(C)/C(=N/O)c2ccc(OC)cc2)c([N+](=O)[O-])c(N)n1 (stereo unspecified),82,39%,35,4.2,–,–,–,87,60%,2,26,2,6,24,47,Control (L1210 [19]): 44%; Control (L1210 [20]): 69%; Control (L1210 [21]): 55%; ILS at 13 mg/kg (P388 [22]): 84%; Control (L1210 [23]): 78% and 73%
CCOC(=O)Nc1cc(NC(C)/C(=N/O)c2ccccc2)c([N+](=O)[O-])c(N)n1 (stereo unspecified),79,38% and 42%,55,32,101,25% and 13%,22,–,–,2,3,5,–,–,–,Cells in metaphase (L1210 [24]): 0.8%; Cells in metaphase (L1210 [25]): 1.4%; Cells in metaphase (L1210 [26]): 1.6%; Cells in metaphase (L1210 [27]): 0.4%; Cells in metaphase (L1210 [28]): 0.6%; Cells in metaphase (L1210 [29]): 0.9%; Control (L1210 [30]): 37%; Control (L1210 [31]): 12%; Control (L1210 [32]): 17%; Control (L1210 [33]): 24%; Cells in metaphase (L1210 [34]): 2%; Cells in metaphase (L1210 [35]): 14%; Cells in metaphase (L1210 [36]): 4%; ILS at 240 mg/kg (P388 [37]): 80%
